Measurements: ChEMBL document CHEMBL4373711, “Development of 3,5-Dinitrophenyl-Containing 1,2,4-Triazoles and Their Trifluoromethyl Analogues as Highly Efficient Antitubercular Agents Inhibiting Decaprenylphosphoryl-β-d-ribofuranose 2'-Oxidase” (J Med Chem, 2019)
Converted amounts (≈) assume the structure as drawn. The source made the active and inactive calls. The calls are words filed in the database; no cut-off is given here.

Columns and labels:
[1] = test system: Mycobacterium tuberculosis; assay: Antimycobacterial activity against XDR Mycobacterium tuberculosis Praha 131 after 14 days; type: functional
Procedure, shortened: (§1)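 M. tuberculosis strains (H37Rv and clinical MDR/XDR isolates) tested by microdilution in Šula's semisynthetic medium. Compounds were dissolved in DMSO and tested at 32 to 0.03 µM in twofold steps. Inoculum was a 1.0 McFarland suspension diluted 10-3. Plates were incubated at 37 °C and read at 14 and 21 days.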

[2] = test system: Mycobacterium tuberculosis; assay: Antimycobacterial activity against Mycobacterium tuberculosis H37Rv CNCTC My 331/88 after 14 days; type: functional; details: H37Rv CNCTC My 331/88, 336 h; procedure, shortened: as §1
[3] = test system: Mycobacterium tuberculosis; assay: Antimycobacterial activity against Mycobacterium tuberculosis H37Rv CNCTC My 331/88 after 21 days; type: functional; details: H37Rv CNCTC My 331/88, 504 h; procedure, shortened: as §1
[4] = test system: Mycobacterium avium; assay: Antimycobacterial activity against Mycobacterium avium CNCTC My 330/88 after 14 days; type: functional; details: CNCTC My 330/88, 336 h
Procedure, shortened: (§2)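 M. avium was tested by microdilution in Šula's semisynthetic medium, with compounds dissolved in DMSO and serially diluted from 1000 down to 1. Inoculum was a 1.0 McFarland suspension diluted 10-5. Plates were incubated at 37 °C and read at 14 and 21 days. […] Isoniazid and rifampicin served as standards.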

[5] = test system: Mycobacterium avium; assay: Antimycobacterial activity against Mycobacterium avium CNCTC My 330/88 after 21 days; type: functional; details: CNCTC My 330/88, 504 h; procedure, shortened: as §2
[6] = test system: Mycobacterium kansasii; assay: Antimycobacterial activity against Mycobacterium kansasii CNCTC My 235/80 after 7 days; type: functional; details: CNCTC My 235/80, 168 h
Procedure, shortened: (§3)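 Microdilution in Šula's semisynthetic medium; compounds in DMSO at 32–0.03 µM. Inoculum from 1.0 McFarland suspension diluted 10-4. […] Isoniazid and rifampicin as reference drugs.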

[7] = test system: Mycobacterium kansasii; assay: Antimycobacterial activity against Mycobacterium kansasii CNCTC My 235/80 after 14 days; type: functional; details: CNCTC My 235/80, 336 h; procedure, shortened: as §3
[8] = test system: Mycobacterium kansasii; assay: Antimycobacterial activity against Mycobacterium kansasii CNCTC My 235/80 after 21 days; type: functional; details: CNCTC My 235/80, 504 h; procedure, shortened: as §3
[9] = test system: Mycobacterium kansasii; assay: Antimycobacterial activity against Mycobacterium kansasii 6509/96 after 7 days; type: functional; details: 6509/96, 168 h; procedure, shortened: as §3
[10] = test system: Mycobacterium kansasii; assay: Antimycobacterial activity against Mycobacterium kansasii 6509/96 after 14 days; type: functional; details: 6509/96, 336 h; procedure, shortened: as §3
[11] = test system: Mycobacterium kansasii; assay: Antimycobacterial activity against Mycobacterium kansasii 6509/96 after 21 days; type: functional; details: 6509/96, 504 h; procedure, shortened: as §3
[12] = test system: Staphylococcus aureus; assay: Antibacterial activity against Staphylococcus aureus subsp. aureus ATCC 29213 CCM 4223 at highest concentration measured after 24 to 48 hrs by alamar blue dye based broth microdilution assay; type: functional, organism-based
[13] = test system: Staphylococcus aureus; assay: Antibacterial activity against methicillin-resistant Staphylococcus aureus subsp. aureus ATCC 43300 CCM 4750 at highest concentration measured after 24 to 48 hrs by alamar blue dye based broth microdilution assay; type: functional, organism-based
[14] = test system: Staphylococcus epidermidis; assay: Antibacterial activity against Staphylococcus epidermidis at highest concentration measured after 24 to 48 hrs by alamar blue dye based broth microdilution assay; type: functional, organism-based
[15] = test system: Enterococcus faecalis; assay: Antibacterial activity against Enterococcus faecalis ATCC 29212 CCM 4224 at highest concentration measured after 24 to 48 hrs by alamar blue dye based broth microdilution assay; type: functional, organism-based
[16] = test system: Escherichia coli; assay: Antibacterial activity against Escherichia coli ATCC 25922 CCM 3954 at highest concentration measured after 24 to 48 hrs by alamar blue dye based broth microdilution assay; type: functional, organism-based
[17] = test system: Klebsiella pneumoniae; assay: Antibacterial activity against Klebsiella pneumoniae at highest concentration measured after 24 to 48 hrs by alamar blue dye based broth microdilution assay; type: functional, organism-based
[18] = test system: Serratia marcescens; assay: Antibacterial activity against Serratia marcescens at highest concentration measured after 24 to 48 hrs by alamar blue dye based broth microdilution assay; type: functional, organism-based
[19] = test system: Pseudomonas aeruginosa; assay: Antibacterial activity against Pseudomonas aeruginosa ATCC 27853 CCM 3955 at highest concentration measured after 24 to 48 hrs by alamar blue dye based broth microdilution assay; type: functional, organism-based
[20] = test system: Candida albicans; assay: Antifungal activity against Candida albicans ATCC 24433 CCM 8320 at highest concentration measured after 24 to 48 hrs by alamar blue dye based broth microdilution assay; type: functional, organism-based
[21] = test system: Pichia kudriavzevii; assay: Antifungal activity against Candida krusei ATCC 6258 CCM8271 at highest concentration measured after 24 to 48 hrs by alamar blue dye based broth microdilution assay; type: functional, organism-based
[22] = test system: Candida parapsilosis; assay: Antifungal activity against Candida parapsilosis ATCC 22019 CCM 8260 at highest concentration measured after 24 to 48 hrs by alamar blue dye based broth microdilution assay; type: functional, organism-based
[23] = test system: Candida tropicalis; assay: Antifungal activity against Candida tropicalis ATCC 750 CCM 8264 at highest concentration measured after 24 to 48 hrs by alamar blue dye based broth microdilution assay; type: functional, organism-based
[24] = test system: Aspergillus fumigatus; assay: Antifungal activity against Aspergillus fumigatus ATCC 204305 at highest concentration measured after 24 to 48 hrs by alamar blue dye based broth microdilution assay; type: functional, organism-based
[25] = test system: Aspergillus flavus; assay: Antifungal activity against Aspergillus flavus CCM 8363 at highest concentration measured after 24 to 48 hrs by alamar blue dye based broth microdilution assay; type: functional, organism-based
[26] = test system: Lichtheimia corymbifera; assay: Antifungal activity against Lichtheimia corymbifera CCM 8077 at highest concentration measured after 24 to 48 hrs by alamar blue dye based broth microdilution assay; type: functional, organism-based
[27] = test system: Trichophyton interdigitale; assay: Antifungal activity against Trichophyton interdigitale ATCC 9533 CCM 8377 at highest concentration measured after 72 to 120 hrs by alamar blue dye based broth microdilution assay; type: functional
[28] = test system: HepG2; assay: Cytotoxicity against human HepG2 cells assessed as reduction in cell viability after 48 hrs by CellTiter 96 aqueous one solution assay; type: cell-based; details: HepG2, 48 h
[29] = Cytotoxicity against human HepG2 cells assessed as cell viability at 30 uM after 48 hrs by CellTiter 96 aqueous one solution assay relative to control; type: cell-based; details: read-out: Activity
Procedure, shortened: (§4)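 HepG2 (DMEM, 10% FBS, 1 mM pyruvate) or A431 (DMEM, 10% FBS) seeded 10,000 cells/well, 24 h at 37 °C, 5% CO2, then 30 µM compound for 48 h. MTS reagent 60 min, absorbance 490 nm, background subtracted; 0.1% DMSO vehicle = 100%, 10% SDS = 0% viability.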

[30] = test system: A-431; assay: Cytotoxicity against human A431 cells assessed as reduction in cell viability after 48 hrs by CellTiter 96 aqueous one solution assay; type: cell-based; details: A-431, 48 h
[31] = Cytotoxicity against human A431 cells assessed as cell viability at 30 uM after 48 hrs by CellTiter 96 aqueous one solution assay relative to control; type: cell-based, A-431; details: read-out: Activity; procedure, shortened: as §4

Compound	MIC99 [2] [µM]	MIC99 [3] [µM]	MIC99 [4] [µM]	MIC99 [5] [µM]	MIC99 [6] [µM]	MIC99 [7] [µM]	MIC99 [8] [µM]	MIC99 [9] [µM]	MIC99 [10] [µM]	MIC99 [11] [µM]	Activity [12]	Activity [13]	Activity [14]	Activity [15]	Activity [16]	Activity [17]	Activity [18]	Activity [19]	Activity [20]	Activity [21]	also measured
GENTAMICIN																					MIC>99 [1]: > 8 µM
O=[N+]([O-])c1cc(CSc2nnc(-c3ccccc3)n2C2CCCCC2)cc([N+](=O)[O-])c1	1 (≈ 0.439 µg/mL)	2 (≈ 0.879 µg/mL)	250 (≈ 110 µg/mL)	250 (≈ 110 µg/mL)	1 (≈ 0.439 µg/mL)	2 (≈ 0.879 µg/mL)	4 (≈ 1.76 µg/mL)	1 (≈ 0.439 µg/mL)	2 (≈ 0.879 µg/mL)	4 (≈ 1.76 µg/mL)	inactive	inactive	inactive	inactive	inactive	inactive	inactive	inactive	inactive	inactive	Activity [22]: inactive; Activity [23]: inactive; Activity [24]: inactive; Activity [25]: inactive; Activity [26]: inactive; Activity [27]: inactive; IC50 [28]: > 30 µM; viability at 48 h, 30 µM [29]: 87%; IC50 [30]: > 30 µM; viability at 48 h, 30 µM [31]: 131%
CN[C@@H]1[C@H](O[C@H]2[C@H](O[C@H]3[C@H](O)[C@@H](O)[C@H](N=C(N)N)[C@@H](O)[C@@H]3N=C(N)N)O[C@@H](C)[C@]2(O)C=O)O[C@@H](CO)[C@H](O)[C@H]1O [STREPTOMYCIN]																					MIC99 ([1]; Praha 131, 336 h): > 32 µM
O=[N+]([O-])c1cc(CSc2nnc(-c3ccc(Cl)cc3)n2Cc2ccccc2)cc(C(F)(F)F)c1	32 (≈ 16.2 µg/mL)	> 32	250 (≈ 126 µg/mL)	250 (≈ 126 µg/mL)	32 (≈ 16.2 µg/mL)	> 32	> 32	> 32	> 32	> 32	inactive	inactive	inactive	inactive	inactive	inactive	inactive	inactive	inactive	inactive	Activity [22]: inactive; Activity [23]: inactive; Activity [24]: inactive; Activity [25]: inactive; Activity [26]: inactive; Activity [27]: inactive; IC50 [28]: > 30 µM; viability at 48 h, 30 µM [29]: 107%; IC50 [30]: > 30 µM; viability at 48 h, 30 µM [31]: 73%
